Source: ChEMBL document CHEMBL3244241, “Synthesis of cephalotaxine esters and correlation of their structures with antitumor activity” (J Med Chem, 1977)
The source made the active and inactive calls. No cut-off for these calls is given here.

Experiments:
[1] = tested on: P388; experiment: Antitumor activity against mouse P388 cells allografted in DBA/2 mouse assessed as host survival at 5.9 mg/kg/day, ip for 9 days compound administered through water+alcohol vehicle relative to control; assay type: functional; settings: route intraperitoneal
How it was run: (§1)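 P388 lymphocytic leukemia in DBA/2 mice. Dosing was one intraperitoneal injection per day for 9 days in the vehicle stated. […] Duplicate tests were run for some doses.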

[2] = tested on: P388; experiment: Antitumor activity against mouse P388 cells allografted in DBA/2 mouse assessed as host survival at 2 mg/kg/day, ip for 9 days compound administered through saline vehicle relative to control; assay type: functional; settings: route intraperitoneal; how it was run: as §1
[3] = tested on: Mus musculus; experiment: Toxicity in DBA/2 mouse allografted with mouse P388 cells assessed as change in body weight at 4 mg/kg/day, ip for 9 days compound administered through saline vehicle; assay type: organism-based; design: route intraperitoneal; settings: in vivo, 216 h
[4] = tested on: Mus musculus; experiment: Toxicity in DBA/2 mouse allografted with mouse P388 cells assessed as change in body weight at 2 mg/kg/day, ip for 9 days compound administered through saline vehicle; assay type: organism-based; design: route intraperitoneal; settings: in vivo, 216 h
[5] = tested on: Mus musculus; experiment: Toxicity in DBA/2 mouse allografted with mouse P388 cells assessed as change in body weight at 5.9 mg/kg/day, ip for 9 days compound administered through water+alcohol vehicle; assay type: organism-based; design: route intraperitoneal; settings: in vivo, 216 h
[6] = tested on: P388; experiment: Antitumor activity against mouse P388 cells allografted in DBA/2 mouse assessed as host survival at 4 mg/kg/day, ip for 9 days compound administered through saline vehicle relative to control; assay type: functional; settings: route intraperitoneal; how it was run: as §1
[7] = tested on: P388; experiment: Antitumor activity against mouse P388 cells allografted in ip dosed DBA/2 mouse administered for 9 days; assay type: functional, organism-based
How it was run: (§2)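 P388 lymphocytic leukemia in DBA/2 mice; one intraperitoneal injection per day for 9 days. […] Injection vehicles were water + alcohol, saline + Tween 80, or aqueous 0.5% citric acid. Some tests were duplicated, and 30-day cures were recorded.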

[8] = tested on: Mus musculus; experiment: Toxicity in DBA/2 mouse allografted with mouse P388 cells assessed as change in body weight at 1.9 mg/kg/day, ip for 9 days compound administered through water+alcohol vehicle; assay type: organism-based; design: route intraperitoneal; settings: in vivo, 216 h
How it was run: (§3)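 DBA/2 mice bearing P388 lymphocytic leukemia received one intraperitoneal injection per day for 9 days, given in the vehicle named for each test (water/alcohol-based, saline or saline + Tween 80). Toxicity was noted during dosing alongside survival scoring (T/C, treated versus control mean survival time).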

[9] = tested on: P388; experiment: Antitumor activity against mouse P388 cells allografted in DBA/2 mouse assessed as host survival at 20 mg/kg/day, ip for 9 days compound administered through water+alcohol+acetone vehicle relative to control; assay type: functional; settings: route intraperitoneal; how it was run: as §1
[10] = tested on: Mus musculus; experiment: Toxicity in DBA/2 mouse allografted with mouse P388 cells assessed as change in body weight at 80 mg/kg/day, ip for 9 days compound administered through water+alcohol+acetone vehicle; assay type: organism-based; design: route intraperitoneal; settings: in vivo, 216 h; how it was run: as §3
[11] = tested on: P388; experiment: Antitumor activity against mouse P388 cells allografted in DBA/2 mouse assessed as host survival at 40 mg/kg/day, ip for 9 days compound administered through water+alcohol+acetone vehicle relative to control; assay type: functional; settings: route intraperitoneal; how it was run: as §1
[12] = tested on: P388; experiment: Antitumor activity against mouse P388 cells allografted in DBA/2 mouse assessed as host survival at 10 mg/kg/day, ip for 9 days compound administered through water+alcohol+acetone vehicle relative to control; assay type: functional; settings: route intraperitoneal; how it was run: as §1
[13] = tested on: Mus musculus; experiment: Toxicity in DBA/2 mouse allografted with mouse P388 cells assessed as change in body weight at 10 mg/kg/day, ip for 9 days compound administered through water+alcohol+acetone vehicle; assay type: organism-based; design: route intraperitoneal; settings: in vivo, 216 h; how it was run: as §3
[14] = tested on: P388; experiment: Antitumor activity against mouse P388 cells allografted in DBA/2 mouse assessed as host survival at 1.9 mg/kg/day, ip for 9 days compound administered through water+alcohol vehicle relative to control; assay type: functional; settings: route intraperitoneal; how it was run: as §1
[15] = tested on: Mus musculus; experiment: Toxicity in DBA/2 mouse allografted with mouse P388 cells assessed as change in body weight at 4.4 mg/kg/day, ip for 9 days compound administered through water+alcohol vehicle; assay type: organism-based; design: route intraperitoneal; settings: in vivo, 216 h; how it was run: as §3
[16] = tested on: Mus musculus; experiment: Toxicity in DBA/2 mouse allografted with mouse P388 cells assessed as change in body weight at 20 mg/kg/day, ip for 9 days compound administered through water+alcohol+acetone vehicle; assay type: organism-based; design: route intraperitoneal; settings: in vivo, 216 h; how it was run: as §3
[17] = tested on: P388; experiment: Antitumor activity against mouse P388 cells allografted in DBA/2 mouse assessed as host survival at 4.4 mg/kg/day, ip for 9 days compound administered through water+alcohol vehicle relative to control; assay type: functional; settings: route intraperitoneal; how it was run: as §1
[18] = tested on: Mus musculus; experiment: Toxicity in DBA/2 mouse allografted with mouse P388 cells assessed as change in body weight at 40 mg/kg/day, ip for 9 days compound administered through water+alcohol+acetone vehicle; assay type: organism-based; design: route intraperitoneal; settings: in vivo, 216 h; how it was run: as §3
[19] = tested on: P388; experiment: Antitumor activity against mouse P388 cells allografted in DBA/2 mouse assessed as host survival at 80 mg/kg/day, ip for 9 days compound administered through water+alcohol+acetone vehicle relative to control; assay type: functional; settings: route intraperitoneal; how it was run: as §1
[20] = tested on: P388; experiment: Antitumor activity against mouse P388 cells allografted in DBA/2 mouse at 480 mg/kg/day, ip for 9 days; assay type: functional, organism-based; how it was run: as §2
[21] = tested on: Mus musculus; experiment: Toxicity in DBA/2 mouse allografted with mouse P388 cells at >80 mg/kg/day, ip for 9 days; assay type: organism-based; settings: in vivo, 216 h; how it was run: as §3

COC(=O)C[C@](O)(CCC(C)C)C(=O)O[C@@H]1C(OC)=C[C@]23CCCN2CCc2cc4c(cc2[C@H]13)OCO4 [DEOXYHARRINGTONINE]
T/C [1]: 184%
T/C [2]: 126%
Activity [3]: 0 g
Activity [4]: 0.8 g
Activity [5]: -0.9 g
T/C [6]: 174%

CCOC(=O)O[C@@H]1C(OC)=C[C@]23CCCN2CCc2cc4c(cc2[C@H]13)OCO4
Activity [7]: inactive

CCC(C)(OC(=O)OCC(Cl)(Cl)Cl)C(=O)O[C@@H]1C(OC)=C[C@]23CCCN2CCc2cc4c(cc2[C@H]13)OCO4 (stereo partly specified)
Activity [7]: inactive

COC(=O)/C=C/C(=O)O[C@@H]1C(OC)=C[C@]23CCCN2CCc2cc4c(cc2[C@H]13)OCO4
Activity [8]: 0.5 g
T/C [9]: 125%
Activity [10]: -0.7 g
T/C [11]: 134%
T/C [12]: 136%
Activity [13]: -1.2 g
T/C [14]: 134%
Activity [15]: -1.5 g
Activity [16]: -1 g
T/C [17]: 147%
Activity [18]: -0.9 g
T/C [19]: 145%

COC(=O)/C=C/C=C/C(=O)O[C@@H]1C(OC)=C[C@]23CCCN2CCc2cc4c(cc2[C@H]13)OCO4
Activity [7]: inactive

COC(=O)/C=C(\C)C(=O)O[C@@H]1C(OC)=C[C@]23CCCN2CCc2cc4c(cc2[C@H]13)OCO4
Activity [7]: inactive

C=C(CC(=O)OC)C(=O)O[C@@H]1C(OC)=C[C@]23CCCN2CCc2cc4c(cc2[C@H]13)OCO4 (single isomer, unassigned)
Activity [20]: inactive

COC1=C[C@]23CCCN2CCc2cc4c(cc2[C@@H]3[C@@H]1OC(=O)[C@@H](O)c1ccccc1)OCO4
Activity [21]: Toxic
Activity [7]: inactive

COC1=C[C@]23CCCN2CCc2cc4c(cc2[C@@H]3[C@@H]1OC(=O)OCc1ccccc1)OCO4
Activity [7]: inactive
